≈ marks a conversion by molar mass, not a printed value. Calls of active or inactive are those of the source. Unless noted, no cut-off for these calls is given here.
How the values were obtained:
Nakaseomyces glabratus [1] = experiment: Antifungal activity against Candida glabrata ATCC 48435 at 125 ug/ml after 48 to 72 hrs by broth microdilution method; type: functional, organism-based
Procedure, shortened: (§1)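 Broth microdilution per NCCLS. Inocula come from 5–7 colonies on YM agar, suspended in sterile water and adjusted to 0.5 McFarland at 530 nm (stock 1×10⁶–5×10⁶ cells/mL), then diluted 1:50 in HEPES-buffered RPMI 1640. Compounds in DMSO (final ≤1%) are added as a 10-fold dilution into the suspension. Plates run 48–72 h at 35 °C, humid. Growth is scored visually; the endpoint is ≥80% reduction versus drug-free wells.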

Candida albicans [2] = experiment: Antifungal activity against Candida albicans ATCC 10231 at 125 ug/ml after 48 to 72 hrs by broth microdilution method; type: functional, organism-based; procedure, shortened: as §1
Candida albicans [3] = experiment: Antifungal activity against Candida albicans ATCC 10231 at 8 ug/ml after 48 to 72 hrs by broth microdilution method; type: functional
Nakaseomyces glabratus [4] = experiment: Antifungal activity against Candida glabrata ATCC 48435 after 48 to 72 hrs by broth microdilution method; type: functional
Procedure, shortened: (§2)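 Broth microdilution per NCCLS. Organisms were subcultured on Sabouraud agar. Inoculum was 5–7 colonies from YM agar in sterile water, adjusted to 0.5 McFarland at 530 nm (1–5×10⁶ cells/mL stock), held 30 min at RT, then diluted 1:50 in HEPES-buffered RPMI 1640. DMSO stocks were twofold-diluted, with final DMSO ≤1%. Plates ran 48–72 h at 35 °C, humid. MIC is the lowest concentration giving ≥80% growth reduction vs drug-free wells, scored visually. Fluconazole or amphotericin B ran as drug control.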

Candida albicans [5] = experiment: Antifungal activity against Candida albicans ATCC 10231 after 48 to 72 hrs by broth microdilution method; type: functional; procedure, shortened: as §2
HepG2 [6] = experiment: Cytotoxicity against human HepG2 cells assessed as cell viability at 8 to 800 ug/ml after 24 hrs by MTT assay; type: cell-based; conditions: hepg2, 24 h
Procedure, shortened: (§3)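 MTT (tetrazolium) assay in Vero and HepG2 cells. Cells were pre-grown 24 h at 37 °C/5% CO₂ in DMEM with 10% FBS. Compounds diluted in media at the fungal MIC and at 5×, 10× and 100× MIC, then exposed 24 h. Dye was added for 1–4 h, then stop solution for 1 h at RT; A570 read. Viability was taken as % of 1% DMSO no-drug wells, with 0.1% saponin as death control. Triplicate, mean ± SD.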

[7] = Cytotoxicity against african green monkey Vero cells assessed as cell viability at 8 to 800 ug/ml after 24 hrs by MTT assay; type: cell-based; conditions: chlorocebus sabaeus, read-out: Activity; procedure, shortened: as §3
HepG2 [8] = experiment: Cytotoxicity against human HepG2 cells assessed as cell viability at 2 to 200 ug/ml after 24 hrs by MTT assay; type: cell-based; conditions: hepg2, 24 h; procedure, shortened: as §3
[9] = Cytotoxicity against african green monkey Vero cells assessed as cell viability at 2 to 200 ug/ml after 24 hrs by MTT assay; type: cell-based; conditions: chlorocebus sabaeus, read-out: Activity; procedure, shortened: as §3
Candida albicans [10] = experiment: Antifungal activity against Candida albicans ATCC 10231 at 62 ug/ml after 48 to 72 hrs by broth microdilution method; type: functional

In the case of `CN1C(=O)C(CCCc2ccccc2)C(=O)N(C)C1=O`, the Activity (Nakaseomyces glabratus [1]) was “inactive” and the Activity (Candida albicans [2]) was “inactive”.

For `CC(=O)C1C(=O)NC(=O)N(c2ccccc2)C1=O` (stereo unspecified), the Activity (Nakaseomyces glabratus [1]) was “inactive” and the Activity (Candida albicans [2]) was “inactive”.

In the case of `O=C1NC(=O)C(C(=O)c2ccc([N+](=O)[O-])cc2)C(=O)N1`, the Activity (Nakaseomyces glabratus [1]) was “inactive” and the Activity (Candida albicans [2]) was “inactive”.

With `COc1ccc(C(=O)C2C(=O)NC(=O)NC2=O)cc1` the Activity (Nakaseomyces glabratus [1]) was “inactive” and the Activity (Candida albicans [2]) was “inactive”.

In the case of `O=C1NC(=O)C(/C=N/c2ccccc2O)C(=O)N1`, the inhibition at 8 µg/mL (Candida albicans [3]) was under 50%, the MIC80 (Nakaseomyces glabratus [4]) was “inactive” and the MIC80 (Candida albicans [5]) was 8 µg/mL (≈ 32.4 µM).

For `O=CC1C(=O)NC(=O)NC1=O`, the Activity (Nakaseomyces glabratus [1]) was “inactive” and the Activity (Candida albicans [2]) was “inactive”.

With `O=C1NC(=O)C(Cc2ccc(O)cc2)C(=O)N1` the Activity (Nakaseomyces glabratus [1]) was “inactive” and the Activity (Candida albicans [2]) was “inactive”.

With `O=C1NC(=O)N(c2ccccc2)C(=O)C1C(=O)c1ccc(O)cc1` (stereo unspecified) the Activity (Nakaseomyces glabratus [1]) was “inactive” and the Activity (Candida albicans [2]) was “inactive”.

For `O=C1NC(=O)C(CCCc2ccccc2)C(=O)N1`, the Activity (Nakaseomyces glabratus [1]) was “inactive” and the Activity (Candida albicans [2]) was “inactive”.

With `O=C1NC(=O)C(CC2CCC(O)CC2)C(=O)N1` (stereo unspecified) the Activity (Nakaseomyces glabratus [1]) was “inactive” and the Activity (Candida albicans [2]) was “inactive”.

With `CN1C(=O)C(/C=N/c2ccccc2O)C(=O)N(C)C1=O` the Activity (HepG2 [6]) was “Toxic”, the viability at 24 h [7] was 35% and the inhibition at 8 µg/mL (Candida albicans [3]) was under 50%. The MIC80 (Nakaseomyces glabratus [4]) was “inactive” and the MIC80 (Candida albicans [5]) was 8 µg/mL (≈ 29.1 µM).

In the case of `CN1C(=O)C(C(=O)c2cccnc2)C(=O)N(C)C1=O`, the Activity (Nakaseomyces glabratus [1]) was “inactive” and the Activity (Candida albicans [2]) was “inactive”.

With `C/C(=N\Nc1ccc([N+](=O)[O-])cc1)C1C(=O)NC(=O)NC1=O` the Activity (HepG2 [8]) was “Toxic”, the viability at 24 h [9] was 35% and the MIC80 (Nakaseomyces glabratus [4]) was 2 µg/mL (≈ 6.55 µM). The MIC80 (Candida albicans [5]) was 2 µg/mL (≈ 6.55 µM).

`COc1ccc(C(=O)N/N=C/C2C(=O)N(C)C(=O)N(C)C2=O)cc1` gave an inhibition at 62 µg/mL (Candida albicans [10]) of under 50%, an MIC80 (Nakaseomyces glabratus [4]) of 31 µg/mL (≈ 93.3 µM) and an MIC80 (Candida albicans [5]) of 62 µg/mL (≈ 187 µM).

With `O=C1NC(=O)C(Cc2ccc3ccccc3c2)C(=O)N1` the Activity (Nakaseomyces glabratus [1]) was “inactive” and the Activity (Candida albicans [2]) was “inactive”.

With `CCCCCCCC1C(=O)NC(=O)NC1=O` the Activity (Nakaseomyces glabratus [1]) was “inactive” and the Activity (Candida albicans [2]) was “inactive”.

With `C/C(=N\Nc1ccc([N+](=O)[O-])cc1[N+](=O)[O-])C1C(=O)NC(=O)NC1=O` the MIC80 (Nakaseomyces glabratus [4]) was “inactive” and the MIC80 (Candida albicans [5]) was “inactive”.

In the case of `CCCCN1C(=O)NC(=O)C(C(=O)c2ccc(O)cc2)C1=O` (stereo unspecified), the Activity (Nakaseomyces glabratus [1]) was “inactive” and the Activity (Candida albicans [2]) was “inactive”.

With `CN(C)c1ccc(CC2(Cc3ccc(N(C)C)cc3)C(=O)NC(=O)NC2=O)cc1` the Activity (Nakaseomyces glabratus [1]) was “inactive” and the Activity (Candida albicans [2]) was “inactive”.

In the case of `CN1C(=O)C(/C=N/c2cccc(O)c2)C(=O)N(C)C1=O`, the MIC80 (Nakaseomyces glabratus [4]) was “inactive” and the MIC80 (Candida albicans [5]) was “inactive”.

For `C/C(=N\NC(=O)c1ccc([N+](=O)[O-])cc1)C1C(=O)N(C)C(=O)N(C)C1=O`, the MIC80 (Nakaseomyces glabratus [4]) was “inactive” and the MIC80 (Candida albicans [5]) was “inactive”.

In the case of `CN1C(=O)C(/C=N/c2ccccn2)C(=O)N(C)C1=O`, the MIC80 (Nakaseomyces glabratus [4]) was “inactive” and the MIC80 (Candida albicans [5]) was “inactive”.

For `O=C1NC(=O)C(=Cc2ccccc2)C(=O)N1`, the MIC80 (Nakaseomyces glabratus [4]) was “inactive” and the MIC80 (Candida albicans [5]) was “inactive”.

In the case of `O=C1NC(=O)N(c2ccccc2)C(=O)/C1=C\c1ccc(O)cc1`, the MIC80 (Nakaseomyces glabratus [4]) was “inactive” and the MIC80 (Candida albicans [5]) was “inactive”.

For `COC(=O)N/N=C(\C)C1C(=O)N(C)C(=O)N(C)C1=O`, the MIC80 (Nakaseomyces glabratus [4]) was “inactive” and the MIC80 (Candida albicans [5]) was “inactive”.

With `O=C1NC(=O)C(Cc2ccccc2)(Cc2ccccc2)C(=O)N1` the Activity (Nakaseomyces glabratus [1]) was “inactive” and the Activity (Candida albicans [2]) was “inactive”.

For `CN1C(=O)C(=Cc2ccc(N(C)C)cc2)C(=O)N(C)C1=O`, the MIC80 (Nakaseomyces glabratus [4]) was “inactive” and the MIC80 (Candida albicans [5]) was “inactive”.
